The values below come from PubChem BioAssay AID2237 (Johns Hopkins Ion Channel Center, 2010).

Hit rate of the full screen: of about 310,000 compounds, about 1,500 (0.48%) were called active.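 The calls were made as follows: active = B-score above 5 SD of library B-scores, and initial fluorescence ratio not above library mean plus 5 SD; inactive = the rest.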 The list comes from a sample in which actives are over-represented; it also holds similar structures and randomly drawn compounds.

The target of this experiment is Short transient receptor potential channel 4 (Mus musculus) (UniProt Q9QUQ5). The experiment can be described thus: activators of mouse TRPC4 channel, primary screen, Fluo4 calcium, HEK293 TRPC4beta/mu-opioid cells (AID 2237).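 As to B-score: positive B-score marks a calcium rise read as TRPC4 activation.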 The settings on record: Fluo4 calcium fluorescence, at 10 µM; active compounds read high. Put shortly: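 Assay system: HEK293 stable line with TRPC4beta plus mu-opioid receptor; schedule: 45 min room-temperature Fluo4 loading, 110 s read; technique: kinetic Fluo4 calcium fluorescence; evaluation: integrated baseline-normalised fluorescence ratio, converted to per-well B score; controls: buffer (low) and maximal DAMGO (high)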
Short transient receptor potential channel 4 (Mus musculus), sequence (Q9QUQ5 whole entry, looked up): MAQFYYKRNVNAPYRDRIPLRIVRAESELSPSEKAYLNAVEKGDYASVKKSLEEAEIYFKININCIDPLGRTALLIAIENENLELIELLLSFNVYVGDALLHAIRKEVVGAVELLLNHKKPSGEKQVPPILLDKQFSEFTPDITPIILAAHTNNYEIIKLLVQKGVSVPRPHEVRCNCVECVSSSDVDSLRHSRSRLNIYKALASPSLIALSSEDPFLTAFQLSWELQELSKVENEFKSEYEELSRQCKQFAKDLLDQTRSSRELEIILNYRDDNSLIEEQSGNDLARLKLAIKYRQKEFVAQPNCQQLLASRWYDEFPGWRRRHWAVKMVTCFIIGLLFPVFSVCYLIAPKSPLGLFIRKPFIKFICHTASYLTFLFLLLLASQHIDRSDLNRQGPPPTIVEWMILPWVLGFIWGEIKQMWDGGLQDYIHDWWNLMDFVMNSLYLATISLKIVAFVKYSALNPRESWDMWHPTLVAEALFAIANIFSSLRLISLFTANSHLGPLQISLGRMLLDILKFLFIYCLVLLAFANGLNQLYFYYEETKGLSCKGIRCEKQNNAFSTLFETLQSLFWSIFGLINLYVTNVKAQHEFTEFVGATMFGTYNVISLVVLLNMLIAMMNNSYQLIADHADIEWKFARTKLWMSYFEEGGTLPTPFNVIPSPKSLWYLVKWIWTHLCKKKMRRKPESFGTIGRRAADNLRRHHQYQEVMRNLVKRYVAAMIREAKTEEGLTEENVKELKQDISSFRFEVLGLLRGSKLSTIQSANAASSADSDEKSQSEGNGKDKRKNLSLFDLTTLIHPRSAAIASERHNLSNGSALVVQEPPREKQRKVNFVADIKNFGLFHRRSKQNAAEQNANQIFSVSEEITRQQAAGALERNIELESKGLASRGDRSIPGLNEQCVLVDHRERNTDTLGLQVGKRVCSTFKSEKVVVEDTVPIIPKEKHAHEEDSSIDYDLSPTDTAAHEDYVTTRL
Regarding `CC(C)Oc1c(Br)cc(Br)cc1/C=N/NC(N)=S`, the B-score entry was “inactive”.

For the compound `CCN(CC(=O)NCc1cccs1)C(=O)c1ccc(OC)c(S(=O)(=O)N2CCOCC2)c1`, the B-score entry is “inactive”.

In the case of `COc1ccc(C(=O)NNC(=S)NC(=O)c2ccccc2)cc1`, the B-score is 180 (active).

As to `O=C(c1c(F)cccc1F)N1CCN(c2ncc(Br)cn2)CC1`, the B-score was 204 (active).

As to `Cc1cc(-c2ccc(C)c(S(=O)(=O)NC(C)Cc3ccco3)c2)on1` (stereo not drawn), the B-score result is “inactive”.

Consider `O=C(NCCc1ccccn1)c1cccnc1Oc1ccc(Cl)cc1`, for which the B-score result is “inactive”.

For `CN(CC(=O)Nc1ccccc1Cl)C(=O)COc1cccc2c1OC(C)(C)C2`, the B-score entry was “inactive”.

Consider `Cc1cc(C)c2nc(N3CCC(C(=O)NCCN4CCOCC4)CC3)sc2c1`, for which the B-score result is “inactive”.

Regarding `Cc1ccnc(NC(=O)CCNS(=O)(=O)c2ccc(C)c(C)c2)c1`, the B-score entry was “inactive”.

Consider `OC(CNCc1ccc2c(c1)OCO2)COc1ccccc1` (stereo not drawn), for which the B-score result was “inactive”.

Regarding `COc1cccc(CNc2nc(C(F)(F)F)nc3ccccc23)c1`, the B-score entry is “inactive”.

`COCCCNC(=O)CNC(=O)c1nn(-c2ccc(OC)cc2)c(=O)c2ccccc12`: the B-score entry is “inactive”.

On to `O=C(NNC(=S)NCc1ccccc1)c1ccc(OC(F)F)cc1`, for which the B-score result is “inactive”.

Regarding `CC(=O)c1ccc(N2CCN(CC(O)c3ccccc3)CC2)cc1` (stereo not drawn), the B-score was 63 (active).

Take `CO/N=C/c1cn(-c2ccc(Cl)cc2)nn1`: the B-score result is “inactive”.

In the case of `CCOc1ccc(NS(=O)(=O)c2ccc(C(=O)NCC(c3ccccc3OC)N3CCCC3)cc2)cc1` (stereo not drawn), the B-score entry is “inactive”.

For the compound `CC(=O)N1CCN(CC(c2ccccc2)c2ccccc2)CC1`, the B-score result is “inactive”.

As for `CNC(=O)COC(=O)c1cc(-c2ccc(OC)cc2)nc2ccccc12`, the B-score result is “inactive”.

For the compound `CCCOc1ccc(Cc2c(O)nc(N)[nH]c2=O)cc1C`, the B-score entry was “inactive”.

On to `COc1ccc(NC(=O)CC2C(=O)NC3CCCCC3N2C(=O)c2ccc(F)cc2)cc1` (stereo not drawn), for which the B-score entry is “inactive”.

As to `COC(=O)CC1=NN(c2nc(C)cc(C)n2)C(=O)C1`, the B-score entry is “inactive”.

As for `COc1ccc(OCC(O)CNC(=O)Nc2ccc(Cl)cc2)cc1` (stereo not drawn), the B-score result is “inactive”.

For `CCC1(CC)Cc2ccccc2-c2nc(CCl)[nH]c(=O)c21`, the B-score result is “inactive”.

`COC(=O)C1(C)CC1(c1ccccc1)c1ccccc1` (stereo not drawn): the B-score result is “inactive”.

As for `Cc1onc(-c2c(Cl)cccc2Cl)c1C(=O)NNC(=O)c1c(-c2c(Cl)cccc2Cl)noc1C`, the B-score entry is “inactive”.

`Cc1[nH]n(-c2cccc(Cl)c2)c(=O)c1/C=N/n1c(C)nc2ccccc2c1=O`: the B-score entry is “inactive”.

With `CC12CCC(C(=O)N(NC(=O)c3ccccc3O)C1=O)C2(C)C` (stereo not drawn), the B-score entry was “inactive”.

Take `COc1ccc(C)cc1N(CC(=O)N1CCCC1)S(=O)(=O)c1ccccc1`: the B-score result is “inactive”.

Regarding `COc1ccc(C(=O)NC2CCN(C(=S)NCCc3ccccc3)CC2)cc1`, the B-score entry was “inactive”.

On to `CN(C)CCCN(C(=O)c1ccc(S(=O)(=O)N2CCCCCC2)cc1)c1nc2cc3c(cc2s1)OCCO3`, for which the B-score result is “inactive”.

For the compound `COc1ccc(CCN(C)C(=O)C2CCCN(Cc3ccc(OC)c(OC)c3)C2)cc1OC` (stereo not drawn), the B-score result was “inactive”.

For the compound `COC(=O)CC(=O)N1CCN(c2ccc(Cl)c(Cl)c2)CC1`, the B-score result is “inactive”.

With `CCN(CC(=O)Nc1ccc(S(=O)(=O)N2CCCC2)cc1)CC(=O)Nc1cccc(OC)c1`, the B-score entry was “inactive”.

For `O=C(CC(c1ccccc1)c1ccccc1)NCC(O)c1ccc([N+](=O)[O-])cc1` (stereo not drawn), the B-score entry is “inactive”.

For `CCN(CC)c1ccc(NC(=O)C2CCC(CNc3c(N4CCCC4)c(=O)c3=O)CC2)c(C)c1` (stereo not drawn), the B-score entry is “inactive”.

Turning to `OC(CNCCc1ccc(Cl)cc1Cl)COc1ccccc1` (stereo not drawn), the B-score is 44 (active).

For the compound `COc1ccc(-n2ncc3c(N4CCc5ccccc54)ncnc32)cc1`, the B-score is 64 (active).

Turning to `CCOc1ccccc1-c1nc(CN2CCC(C(=O)N3CCOCC3)CC2)c(C)o1`, the B-score entry is “inactive”.

In the case of `COc1cc(OC)cc(C(=O)N[C@H](C(=O)OCC(=O)NC(C)c2ccccc2)C(C)C)c1` (stereo partly drawn), the B-score is 64 (active).

Turning to `C=CCN(C(=O)c1cc(C)cc(C)c1)C1(C(=O)Nc2ccccc2)CCN(C(C)C)CC1`, the B-score result is “inactive”.

With `CCOc1ccccc1CNS(=O)(=O)c1cc(-c2cc(C)no2)ccc1C`, the B-score result was “inactive”.

Take `COc1ccc(Cl)cc1C(=O)NNC(=O)c1nc2nc(C)cc(C)n2n1`: the B-score result is “inactive”.

`COC(=O)c1cc(N2CCNCC2)nc2ccccc12`: the B-score is 87 (active).

Turning to `COc1ccc(N2CCN(C(=O)CCNC(=O)c3ccc(Br)cc3)CC2)cc1`, the B-score result is “inactive”.

Consider `O=C(c1c(F)cccc1Cl)N1CCN(c2ccccn2)CC1`, for which the B-score entry was “inactive”.

With `CCNS(=O)(=O)c1ccc(NC(=O)Nc2cccc(OC)c2)cc1`, the B-score is 54 (active).

Regarding `CN(CCO)S(=O)(=O)c1ccc2c(c1)C(=O)c1cc(S(=O)(=O)N(C)CCO)ccc1-2`, the B-score result is “inactive”.

Take `COc1ccc(C[C@H]2CN3C(=NC[C@H]3C)N2CCNC(=O)CCC2CCCCC2)cc1`: the B-score is 78 (active).

Regarding `O=C(OCCN=C1NS(=O)(=O)c2ccccc21)c1cccc([N+](=O)[O-])c1`, the B-score result was “inactive”.

For the compound `CN(C)C(=O)N1CCNCC1`, the B-score result is “inactive”.

Consider `CCN1/C(=C\c2ccc3ccccc3[n+]2CC)Sc2cc(C)ccc21`, for which the B-score is 425 (active).

With `COC(=O)N/N=C/c1c[n+]([O-])c2ccccc2[n+]1[O-]`, the B-score result was “inactive”.

Regarding `CC(=O)c1ccc(S(=O)(=O)Nc2ccc(-c3ccc4nncn4n3)cc2)cc1`, the B-score entry is “inactive”.

Consider `CCOC(=O)C1CCCCN1Cc1ccc(OC)c(OC)c1OC` (stereo not drawn), for which the B-score entry is “inactive”.

With `COc1ccc2c(c1)OC(O)(C(F)(F)C(F)F)CC2=O` (stereo not drawn), the B-score is 82 (active).

Take `OCCNCCCCOc1ccccc1F`: the B-score entry was “inactive”.

Regarding `Cc1ccc(C(=O)NC23CC4CC(CC(C4)C2)C3)c(Cl)c1`, the B-score result is “inactive”.

For `Cc1ccc(OCC(=O)NC(C)c2ccccc2)cc1C` (stereo not drawn), the B-score result was “inactive”.

As to `CCOC(=O)c1cnn(Cc2ccccc2Cl)c1N`, the B-score entry was “inactive”.

As for `COC(=O)C1=C(C)N(C)C(=S)NC1c1ccccc1` (stereo not drawn), the B-score result was “inactive”.

Regarding `OCCNCc1cccc(OCc2ccccc2Cl)c1`, the B-score entry is “inactive”.

As to `CC(C)Sc1ncnc2c1cnn2-c1ccccc1`, the B-score result was “inactive”.

Take `O=C(NCc1cccnc1)c1cnc2ccccc2n1`: the B-score entry was “inactive”.

Take `CN(C)CCN(C(=O)CN1C(=O)c2ccccc2C1=O)c1nc2cc3c(cc2s1)OCCO3`: the B-score entry is “inactive”.

As to `CCCN(CCC)CCCNC(=O)CNC(=O)c1nn(-c2ccc(OC)cc2)c(=O)c2ccccc12`, the B-score is 93 (active).

For `COc1ccc(NC(=O)CN(C)C(=O)c2ccc(COc3ccccc3)o2)cc1`, the B-score entry was “inactive”.

For `CCCCSc1[nH]c(=O)c(C(=O)OCC)cc1C#N`, the B-score is 56 (active).

Regarding `CC(O)CN(Cc1ccc(Cl)cc1)CC(C)O` (stereo not drawn), the B-score entry was “inactive”.

With `Cc1ccc(CNC(=O)Cc2cn(C)c3ccccc23)cc1`, the B-score result was “inactive”.

Regarding `COc1ccc(C(=O)NC(=S)NNC(=O)c2c(-c3ccccc3)noc2C)cc1`, the B-score was 133 (active).

With `CC1=C/C(=N\OS(=O)(=O)c2ccccc2)C=CC1=O`, the B-score result was “inactive”.

`C/C=C(\C)C(=O)NCCN1C2=NC[C@H](Cc3ccc(O)cc3)N2C[C@@H]1Cc1ccc(OC)cc1`: the B-score result was “inactive”.

Turning to `CC(C)Oc1ccc(CCC(=O)NNC(=S)NCc2ccccc2)cc1`, the B-score is 123 (active).

`CC(=O)Nc1nc2ccccc2n1Cc1ccc(C)cc1`: the B-score entry was “inactive”.

`O=C(COc1cc(Cl)c(Cl)cc1Cl)NCCc1ccccn1`: the B-score was 85 (active).

With `CC1(C)N=C(c2ccccn2)C(C)(C)N1O`, the B-score entry was “inactive”.

`CCCOC1CCCN(Cc2cn(C)nc2-c2ccccc2F)C1` (stereo not drawn): the B-score entry is “inactive”.

As to `CCN1C(=O)[C@H]2[C@@H](c3ccc(-c4ccc(OC)cc4)cc3)N[C@@](Cc3ccccc3)(C(=O)OC)[C@H]2C1=O`, the B-score result is “inactive”.
